Consider one compound from ChEMBL document CHEMBL1142981, “Identification and synthesis of a novel selective partial PPARdelta agonist with full efficacy on lipid metabolism in vitro and in vivo” (J Med Chem, 2007).

One may read the half-life as how long it takes for the measured level to halve. By EC50 is commonly meant the concentration giving half of the maximal effect. In general, Cmax refers to the highest concentration seen after dosing.

Active and inactive are the calls of the source. The rule behind the calls is not given here. Some results are limits rather than exact numbers.

For series [1], the system named is Mus musculus. Kind of series: Decrease in glucose level in human ApoB100/CETP transgenic mouse at 20 mg/kg, po after 6 weeks relative to control. The arrangement: scale not given: the % may be the effect or the level left. It is filed as functional.
Series [2] deals with L6. The experiment in a line: Effect on increase in fatty acid oxidation in rat L6 cells relative to GW-501516. It is filed as functional. The arrangement: concentration or dose not given beside the values. In a few lines:
(§1)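 Rat L6 myoblasts differentiated 5 days in 2% serum, then treated 42 h with compound (refreshed at 24 h), followed by 6 h with 0.4 mM palmitate containing [9,10-3H]-palmitic acid on 2% fatty-acid-free BSA. Stopped with 10% TCA; released 3H-H2O collected by overnight equilibration at 50 °C and counted.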

A short description of series [3]: Half life in Sprague-Dawley rat at 2.06 mg/kg, po. Further details: dose 2.06 mg/kg, route oral. It counts as ADME, organism-based. The note with it: in vivo. In a few lines:
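Male SD rats dosed once i.v. or p.o. (n = 8 per route), vehicle 5% ethanol, 10% HPCD, phosphate buffer pH 7.5-8.0. One animal sacrificed at each of 5, 15, 30, 60, 90, 120, 240 and 360 min; EDTA plasma analysed by high turbulence LC-MS/MS. Each data point represents one animal.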

Series [4] has as its system Mus musculus. The experiment in a line: Increase in total cholesterol level in human ApoB100/CETP transgenic mouse at 20 mg/kg, po after 6 weeks relative to control. It counts as functional.
The target of series [5] is T1, Peroxisome proliferator-activated receptor gamma (Mus musculus) (UniProt P37238).
T1 sequence (whole entry): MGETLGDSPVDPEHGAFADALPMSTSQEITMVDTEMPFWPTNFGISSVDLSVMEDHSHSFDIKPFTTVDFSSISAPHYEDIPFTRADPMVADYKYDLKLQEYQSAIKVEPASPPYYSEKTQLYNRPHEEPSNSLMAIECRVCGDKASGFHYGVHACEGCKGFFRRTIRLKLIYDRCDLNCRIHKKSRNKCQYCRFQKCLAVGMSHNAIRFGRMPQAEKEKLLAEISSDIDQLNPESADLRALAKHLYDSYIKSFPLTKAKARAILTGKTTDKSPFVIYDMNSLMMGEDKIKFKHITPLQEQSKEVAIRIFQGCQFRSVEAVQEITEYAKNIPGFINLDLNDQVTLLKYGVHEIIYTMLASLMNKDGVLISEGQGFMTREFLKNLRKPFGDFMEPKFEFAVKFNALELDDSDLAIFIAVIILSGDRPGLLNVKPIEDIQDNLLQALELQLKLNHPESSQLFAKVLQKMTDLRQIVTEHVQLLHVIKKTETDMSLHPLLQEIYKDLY
Kind of series: Agonist activity at mouse PPAR gamma expressed in HEK293 cells up to 30 uM by PPAR-GAL4 transactivation assay. It is filed as functional, cell-based.

Series [6] deals with Mus musculus. The experiment in a line: Decrease in total ketone bodies level in human ApoB100/CETP transgenic mouse at 20 mg/kg, po after 6 weeks relative to control. It counts as functional. Further details: scale not given: the % may be the effect or the level left.
Series [7] has as its system Mus musculus. Kind of series: Decrease in glucose level in human ApoB100/CETP transgenic mouse at 5 mg/kg, po after 6 weeks relative to control. It counts as functional. Further details: scale not given: the % may be the effect or the level left.
The test system of series [8] is Mus musculus. The experiment in a line: Decrease in LDL level in human ApoB100/CETP transgenic mouse at 20 mg/kg, po after 6 weeks relative to control. It is filed as functional. Further details: scale not given: the % may be the effect or the level left.
For series [9], the system named is Mus musculus. The experiment in a line: Decrease in total cholesterol level in human ApoB100/CETP transgenic mouse at 5 mg/kg, po after 6 weeks relative to control. It is filed as functional. Further details: scale not given: the % may be the effect or the level left.
In series [10] the target is T2, Peroxisome proliferator-activated receptor delta (Mus musculus, UniProt P35396).
T2 sequence (P35396 whole entry): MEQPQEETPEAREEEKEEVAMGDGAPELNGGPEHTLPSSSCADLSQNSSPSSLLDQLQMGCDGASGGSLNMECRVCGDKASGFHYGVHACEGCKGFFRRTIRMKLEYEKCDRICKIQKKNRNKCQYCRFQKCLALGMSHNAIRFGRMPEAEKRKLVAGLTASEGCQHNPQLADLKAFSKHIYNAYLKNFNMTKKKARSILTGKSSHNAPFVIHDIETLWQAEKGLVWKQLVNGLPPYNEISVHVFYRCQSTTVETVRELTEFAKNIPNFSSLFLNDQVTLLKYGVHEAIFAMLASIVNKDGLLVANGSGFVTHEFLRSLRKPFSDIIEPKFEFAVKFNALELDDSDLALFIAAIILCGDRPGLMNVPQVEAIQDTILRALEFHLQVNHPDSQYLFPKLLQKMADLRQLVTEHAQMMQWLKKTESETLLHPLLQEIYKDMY
Kind of series: (§2) Agonist activity at mouse PPAR delta expressed in HEK293 cells by PPAR-GAL4 transactivation assay. It counts as functional, cell-based.

In series [11] the target is T3, Peroxisome proliferator-activated receptor delta (Mus musculus) (UniProt P35396).
T3 sequence (whole entry): T2 sequence (P35396 whole entry)
Described as §2. It counts as functional, cell-based.

The subject of series [12] is Mus musculus. Kind of series: Decrease in HbA1c level in human ApoB100/CETP transgenic mouse at 5 mg/kg, po after 6 weeks relative to control. Further details: scale not given: the % may be the effect or the level left. It is filed as functional.
The nature of series [13]: Plasma Cmax in Sprague-Dawley rat at 2.06 mg/kg, po. It is filed as ADME, organism-based. The arrangement: dose 2.06 mg/kg, route oral. The gist of the method:
(§3)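 Male SD rats received a single p.o. or i.v. dose (n = 8 per route) in 5% ethanol, 10% HPCD and phosphate buffer, pH 7.5-8.0. At 5, 15, 30, 60, 90, 120, 240 and 360 min one rat was sacrificed per time point. EDTA plasma was assayed by high turbulence LC-MS/MS. Cmax and bioavailability were taken from oral dosing; volume of distribution is at steady state.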

In series [14] the test system is Mus musculus. The experiment in a line: Increase in insulin level in human ApoB100/CETP transgenic mouse at 20 mg/kg, po after 6 weeks by ELISA relative to control. It counts as functional.
Series [15] has as its target T4, Peroxisome proliferator-activated receptor alpha (Homo sapiens) (UniProt Q07869).
T4 sequence (whole entry): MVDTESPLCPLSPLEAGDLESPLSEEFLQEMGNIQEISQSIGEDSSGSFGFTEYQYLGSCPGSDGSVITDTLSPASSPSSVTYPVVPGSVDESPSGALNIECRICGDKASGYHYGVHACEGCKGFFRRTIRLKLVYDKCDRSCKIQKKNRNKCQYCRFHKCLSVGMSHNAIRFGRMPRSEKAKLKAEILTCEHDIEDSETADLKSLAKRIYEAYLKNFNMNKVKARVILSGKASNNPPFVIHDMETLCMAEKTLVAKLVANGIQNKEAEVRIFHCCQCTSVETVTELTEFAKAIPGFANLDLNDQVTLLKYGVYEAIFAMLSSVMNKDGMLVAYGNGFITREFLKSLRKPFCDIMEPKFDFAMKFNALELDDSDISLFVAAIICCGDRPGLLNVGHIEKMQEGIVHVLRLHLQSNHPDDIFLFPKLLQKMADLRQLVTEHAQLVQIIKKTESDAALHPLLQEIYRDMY
The experiment in a line: Activity at human liver PPAR alpha expressed in HEK293 cells by GAL4 transactivation assay relative to NNC61-4655. It is filed as cell-based.

The nature of series [16]: Volume of distribution in Sprague-Dawley rat at 1.06 mg/kg, iv. It is filed as ADME, organism-based. Further details: dose 1.06 mg/kg, route intravenous. The note with it: in vivo, read-out: Vss. The gist of the method:
as §3

Series [17] relates to Mus musculus. The experiment in a line: Decrease in LDL level in human ApoB100/CETP transgenic mouse at 5 mg/kg, po after 6 weeks relative to control. It is filed as functional. Further details: scale not given: the % may be the effect or the level left.
Series [18] concerns Mus musculus. Kind of series: Decrease in glucose level in human ApoB100/CETP transgenic mouse at 10 mg/kg, po after 6 weeks relative to control. Further details: scale not given: the % may be the effect or the level left. It counts as functional.
Series [19] relates to L6. Kind of series: Effect on fatty acid oxidation in rat L6 cells. It counts as functional, cell-based. The gist of the method: as §1

In the case of `O=C(O)COc1ccc(SCC=C(c2ccc(Br)cc2)c2ccc(Br)cc2)cc1Cl`, the Activity is on record as 5% in the series on Mus musculus [1]; 109% in the series with L6 [2]; 2% in the series with Mus musculus [4]; 29% in the series with Mus musculus [6]; 3% with Mus musculus [7]; 35% with Mus musculus [8]. Moreover, the Activity with Mus musculus [9] is 19%; in series [11], 167%; in the series with Mus musculus [12] it was 4%; in the series on Mus musculus [14], 3%; in the series on Mus musculus [17] it was 7%; in the series on Mus musculus [18], 2%. Besides, the half-life in [3] was 59 min. The result in series [5] was inactive. Also, the EC50 in series [10] is 300 nM; with L6 [19], 30 nM. In addition, the Cmax in [13] was found to be 508 ng/mL. For the same compound, the Efficacy in series [15] is over 12%. For the same compound, the Vd in series [16] worked out at 0.3 L/kg.
